Assay outcomes: PubChem, several laboratories
MT stabilize HCS: microtubule stabilization, imaging screen; HeLa tubulin immunostaining HCS, 24 h; share of cells brighter than vehicle mean+2SD; % tubulin-high responders, % at 10 µM; hit rate 0.83% among 200,000;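 active means plate Z-score above 3 for both tubulin-high and condensed-nucleus cell shares, with cell loss under 80%, at 10 µM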;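 further: anti alpha tubulin signal scored within the nucleus-defined area of each cell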
KCC2 mod: modulates chloride dependent transport by human KCC2; Q9H2X9; AID 1456; KCC2 cells, thallium flux FluoZin-2 fluorescence; hit rate 2.2% among 190,000; B-score of Tl+ flux slope (higher = more flux/activation; lower = inhibition) at 10 µM;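 active means thallium flux slope and its plate-corrected score both differing from the plate sample mean at a set confidence after two filtering rounds, in either direction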;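 further: slope of fluorescence scaled to starting intensity during 10 to 20 s after thallium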
b-catenin transl: alters nuclear translocation of beta-catenin in HeLa cells; nuclear translocation activity, % at 5 µM; hit rate 0.3% among 190,000; immunofluorescence imaging;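 active means nuclear translocation activity above 50% at 5 µM, with a well cell count of 50 or more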;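 further: per-cell ratio of nuclear to cytoplasmic median beta-catenin stain intensity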
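Test system: human HeLa cell line; Doses: 5 µM primary, 0.02–20 µM confirmation; Incubation: 24 h compound exposure, 37°C; Detection: beta-catenin immunofluorescence imaging with DAPI; Read-out: beta-catenin nuclear/cytoplasmic ratio, % activation.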
Redox H2O2 prof: compounds producing H2O2 with reducing agent – biochemical, NIH compound library profiling, artefact control for MLSCN library redox annotation, primary screen | DTT-dependent redox cycling H2O2, phenol red/HRP absorbance; 100% = 100 µM peroxide control, 0% = buffer | activation, % at 10 µM | hit rate 0.03% among 200,000 | AID 878;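 active means activation of at least 50% relative to the plate's high and low controls in the primary single-dose screen; inactive means activation below 50%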;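 further: compound incubated with DTT at 0.8 mM final as the reducing agent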
ROMK mod: modulates human ROMK potassium channel activity; P48048; hit rate 2% among 130,000; B-score at 10 µM; Tet-inducible ROMK, thallium flux fluorescence; actives lie on both sides; AID 1918;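 active means signal ratio slope over the read window, or its plate-corrected B-score, at least 3 SD from the plate mean, either direction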;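 further: B-score of the F/F0 ratio slope over 7 to 12 s after thallium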
Target sequence (P48048 whole entry, looked up): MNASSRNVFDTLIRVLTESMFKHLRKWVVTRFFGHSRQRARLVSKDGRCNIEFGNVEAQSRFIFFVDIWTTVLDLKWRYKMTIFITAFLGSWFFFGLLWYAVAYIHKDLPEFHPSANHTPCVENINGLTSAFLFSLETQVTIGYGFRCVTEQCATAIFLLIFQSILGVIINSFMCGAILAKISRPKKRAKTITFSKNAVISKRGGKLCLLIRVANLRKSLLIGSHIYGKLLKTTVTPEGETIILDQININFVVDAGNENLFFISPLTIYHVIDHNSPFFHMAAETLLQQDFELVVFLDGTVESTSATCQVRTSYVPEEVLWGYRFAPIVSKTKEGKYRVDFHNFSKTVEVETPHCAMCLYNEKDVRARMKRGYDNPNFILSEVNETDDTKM
Large screens that a line does not name were inactive. The list is not random: actives were taken first. Their share in the collection is about 3.7%.

Cc1ccc(NS(=O)(=O)c2cc(OCC(N)=O)c(C)cc2Cl)cc1C	ROMK mod -3.1
COc1ccccc1C(=O)NNC(=S)NC(=O)c1sc2ccccc2c1Cl	KCC2 mod 20 (no result: ROMK mod)
Cc1ccc(C(=O)CNc2ccc(Cl)cc2)cc1	none
CCOC(=O)C1(Cc2cccc(OC)c2)CCN(CC2CC=CCC2)CC1 (configuration not stated)	none (no result: ROMK mod)
Cc1ccc(N=CC2=C(O)CC(c3ccc(Cl)cc3)CC2=O)cc1 (configuration not stated)	none
COc1ccc(NC(=O)/C=N/O)cc1	none
Cc1nn(CCCC(=O)NCc2ccc(F)cc2)c(C)c1[N+](=O)[O-]	none (no result: b-catenin transl)
Cn1c(-c2ccccc2)n[nH]c1=S	none (no result: MT stabilize HCS, Redox H2O2 prof, ROMK mod)
CN(C)CCCN1C(=O)c2oc3ccccc3c(=O)c2C1c1cccs1 (configuration not stated)	KCC2 mod 7.3 (no result: ROMK mod)
COc1ccc2nc(Nc3sc4c(c3C(N)=O)CCCC4)sc2c1	none (no result: ROMK mod)
Cc1c(CCC(=O)O)c(=O)oc2c(C)c(OCc3cc4c(cc3Cl)OCO4)ccc12	none (no result: MT stabilize HCS, Redox H2O2 prof)
COc1ccc(NC(=O)c2n[nH]c(=O)c3ccccc23)cc1S(=O)(=O)N1CCCCC1	none (no result: ROMK mod)
COc1ccccc1NC(=O)CN1CCN(CC(=O)Nc2ccc(Cl)c(C(F)(F)F)c2)CC1	ROMK mod -2.5 (no result: KCC2 mod)
CN(C)S(=O)(=O)c1cccc(C(=O)NCc2cccs2)c1	none
Cc1cc(Nc2cccc(F)c2)nc(NCc2ccccc2)n1	none (no result: ROMK mod)
O=C1CCCC(=O)C1=Cc1c[nH]c2ccccc12	ROMK mod -4.1
CCOC(=O)c1ccc(NC(=O)Nc2ccon2)cc1	b-catenin transl 93 (no result: MT stabilize HCS, Redox H2O2 prof, ROMK mod)
N=c1c2c3c(sc2ncn1Nc1ccccc1)CCC3	none (no result: MT stabilize HCS, Redox H2O2 prof)
COc1cc(C(=O)Nc2ccc(Br)cc2C(=O)c2cc(OC)c(OC)c(OC)c2)cc(OC)c1OC	MT stabilize HCS 34.3 (no result: KCC2 mod, ROMK mod)
C=CCSc1nccc(-c2nn(-c3ccc(C)cc3)ccc2=O)n1	MT stabilize HCS 39 (no result: ROMK mod)
O=C(/C=C/c1ccc(F)cc1)NC(=S)N1CCOCC1	none
Cc1ccc(NC(=O)CSc2nnc(-c3n[nH]c4ccccc34)n2-c2ccccc2)c(C)c1	none (no result: ROMK mod)
COc1ccc(NC(=O)C(=O)NNC(=O)c2cccs2)c(OC)c1	KCC2 mod 11
Cn1c(SCc2ccccn2)nc2c1c(=O)[nH]c(=O)n2C	none (no result: MT stabilize HCS, Redox H2O2 prof, ROMK mod)
Oc1c(Cl)cc(Cl)cc1CNn1cnnc1	none (no result: MT stabilize HCS)
COc1ccccc1Nc1nnc(SCc2cc(=O)n3ccsc3n2)s1	none
CC1(C)CC(=O)C/C(=N/NC(=O)c2ccc(-c3ccccc3)cc2)C1	KCC2 mod -4.7
O=C1CCN(S(=O)(=O)c2ccccc2)CCN1CCOCc1ccc(F)cc1	b-catenin transl 70 (no result: MT stabilize HCS, Redox H2O2 prof, ROMK mod)
O=C(CCSCCC(=O)Nc1ccccc1F)Nc1ccccc1F	none
COC(=O)c1sc(N)c(C(=O)OC)c1COC(=O)c1c(C)noc1C	MT stabilize HCS 56 (no result: ROMK mod)
Cc1cc(=O)[nH]c(SCC(=O)N2CCN(S(=O)(=O)c3ccccc3)C2)n1	none
Cc1ccccc1CN1C(=O)CSc2ccc(C(=O)N3CCOCC3)cc21	MT stabilize HCS 38 (no result: b-catenin transl)
O=C(N/N=C/c1cccs1)C1COc2ccccc2O1 (configuration not stated)	MT stabilize HCS 40 (no result: ROMK mod)
O=C(Cn1nnc2ccccc21)OCC(=O)c1ccccc1	KCC2 mod 3.2
Cc1ccc(C)c(NC(=S)NNC(=O)c2cc3c(s2)CCC(C)C3)c1 (configuration not stated)	KCC2 mod 28 (no result: ROMK mod)
CCn1c2ccccc2c2cc(NC(=O)c3cc(C)on3)ccc21	MT stabilize HCS 20.5
CCn1c2ccccc2c2cc(NC(=O)c3cc(OC)c(OC)c(OC)c3)ccc21	MT stabilize HCS 23.3 (no result: ROMK mod)
CCn1c2ccccc2c2cc(NC(=O)c3cccc([N+](=O)[O-])c3C)ccc21	MT stabilize HCS 14.4
Cc1ccc(-c2nn(CCC(=O)NN3CCOCC3)c(=O)c3ccccc23)cc1	none (no result: MT stabilize HCS, Redox H2O2 prof, ROMK mod)
O=C(Nc1nnc(-c2ccc3c(c2)CCCC3)o1)c1ccccc1Cl	KCC2 mod 50 (no result: ROMK mod)
Cc1nn(C)c(C)c1Nc1ccc(N2C(=O)C3CC=CCC3C2=O)cc1[N+](=O)[O-] (configuration not stated)	none
CCn1c(SCC(=O)Nc2ccc3c(c2)OCO3)nc2c(c1=O)SC(C)C2 (configuration not stated)	none (no result: ROMK mod)
O=C(CCc1ccccc1)NC(c1cccs1)c1cc(Cl)c2cccnc2c1O (configuration not stated)	MT stabilize HCS 10 (no result: KCC2 mod)
Cc1noc(C)c1CSc1nc2ccccc2c(=O)n1-c1ccc(Cl)cc1	MT stabilize HCS 40 (no result: KCC2 mod, b-catenin transl)
Cc1ccc(C2=NC3(CCCCC3)NC2=S)cc1	none
NC1=NC(=O)/C(=C/c2c(OS(=O)(=O)c3ccc(Cl)cc3)ccc3ccccc23)S1	none
C=CCn1c(O)c(N=NC(=O)OCC)c2ccccc21	none
CC1=NN(c2ccccc2)C(=O)/C1=C\C=C\c1ccccc1	none (no result: MT stabilize HCS, Redox H2O2 prof, ROMK mod)
Cc1ccnc(NS(=O)(=O)c2ccc(NC(=O)c3ccc4c(c3)OCCO4)cc2)n1	none
Cc1cc(N2CCN(Cc3cn(C)nc3-c3ccccc3F)CC2)cc(C)n1	MT stabilize HCS 21, b-catenin transl 69 (no result: ROMK mod)
Cc1cc(C(F)(F)F)n(-c2nc(C(=O)N/N=C/c3ccc(F)cc3)cs2)n1	MT stabilize HCS 49 (no result: b-catenin transl, ROMK mod)
N=c1n(CCN2CCOCC2)c2ccccc2n1CC(=O)c1ccc(Cl)c(Cl)c1	ROMK mod -4.9
CCCCn1nnc(NC(=S)NC(=O)c2ccc(-c3cccc(Cl)c3Cl)o2)n1	KCC2 mod 34 (no result: ROMK mod)
Cc1cccc(NC(=O)NNC(=O)c2sccc2-n2cccc2)c1	none
Cc1ccc(NC(=O)CSc2nc3ccccc3c3nc4ccccc4n23)cc1	MT stabilize HCS 32.5, b-catenin transl 148.2 (no result: KCC2 mod)
C=CCNc1nc(-c2cc3ccccc3o2)cs1	none (no result: ROMK mod)
CC(C)(C)NC(=O)C(=O)NNC(=O)COc1ccc(Br)cc1	KCC2 mod 20
CCOc1ccc2nc(N3C(=O)/C(=C/c4ccccc4)NC3=S)sc2c1	KCC2 mod 62 (no result: ROMK mod)
Cc1ccc(C)c(NC(=S)NNC(=O)c2ccco2)c1	none
COc1ccc(C(NC(=O)C(C)C)c2c(O)ccc3ccccc23)cc1OC (configuration not stated)	none
COc1cccc(C(=O)NC(=S)N2CCN(c3ccc(C(F)(F)F)cc3[N+](=O)[O-])CC2)c1	KCC2 mod 8.76 (no result: ROMK mod)
O=C(Nc1nnc(-c2ccc3c(c2)CCCC3)o1)c1ccccc1	KCC2 mod 79 (no result: ROMK mod)
CC(=O)c1cccc(NC(=S)NC(=O)c2cccc(C)c2)c1	KCC2 mod 8.44 (no result: b-catenin transl, Redox H2O2 prof, ROMK mod)
O=C(N/N=C/c1ccc2c(c1)OCO2)c1ccc2c(c1)OCCO2	MT stabilize HCS 12 (no result: b-catenin transl)
